# Compound activity deposited in PubChem BioAssay by several laboratories.
# 697 NFkB inh = lowers PMA/ionomycin-induced NF-kB signal in 697 B cells | 697 B-cell NF-kB luciferase reporter, 16 h | inhibition, % at 4 µM | 0.33% of 330,000 active; in the data active means inhibition above about 35%
# NR2E3 ag-1 = agonists of human nuclear receptor NR2E3. Q9Y5X4. GST-NR2E3/biotin-RetCOR TR-FRET, 1536-well. inhibition of corepressor binding, % at 4.78 µM. 0.12% of 320,000 active;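 active means percent inhibition above the cutoff of mean plus 3 SD of all tested compounds, set per screening campaign, cut at about 20% in these data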
# Target sequence (Q9Y5X4 whole entry, looked up): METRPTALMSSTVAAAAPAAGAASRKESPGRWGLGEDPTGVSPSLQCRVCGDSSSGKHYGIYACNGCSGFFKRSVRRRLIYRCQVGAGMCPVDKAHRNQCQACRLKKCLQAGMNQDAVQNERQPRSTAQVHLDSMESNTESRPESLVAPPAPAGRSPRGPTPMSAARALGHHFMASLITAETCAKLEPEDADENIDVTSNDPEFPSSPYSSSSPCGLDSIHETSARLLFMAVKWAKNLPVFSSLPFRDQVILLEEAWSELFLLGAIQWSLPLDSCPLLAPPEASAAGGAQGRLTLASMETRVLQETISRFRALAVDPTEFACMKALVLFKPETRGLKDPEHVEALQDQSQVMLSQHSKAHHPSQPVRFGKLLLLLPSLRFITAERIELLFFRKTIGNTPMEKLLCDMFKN
#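 Material: NR2E3–RetCOR corepressor complex / Incubation: Compound–protein incubation for 5 h at 4 °C / Dosing: compound at 4.8 µM, single dose / Detection: time-resolved FRET / Benchmarks: high control biotin, low control 0.6% DMSO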
# aDG glyco up = alpha-DG glycosylation activation. Pro5-aDG cells, alpha-DG glycosylation AlphaScreen (IIH6); 0% Pro5, 100% B10-LARGE cell signal. activation, % at 10 µM. 0.22% of 360,000 active;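 active means activation of at least 8% versus controls, or a plate z-score of at least 8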;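 further: Pro5 are CHO cells carrying HIG-tagged alpha-DG that lacks glycosylation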
# NR2E3 ag-2 = agonists of human NR2E3 nuclear receptor; CHO-S Gal4-NCOR/VP16-NR2E3 two-hybrid, luciferase; inhibition of corepressor binding, % at 3.98 µM; 0.35% of 360,000 active; AID 602229;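 active means inhibition above the mean of all tested compounds plus 3 SD, cut at about 70% in these data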;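 further: higher means lower luciferase signal from less NR2E3 corepressor binding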
# MPTP inh = blocks calcium-induced mitochondrial swelling; AID 602449; inhibition, % at 10 µM; isolated mouse mitochondria, Ca2+ swelling absorbance, 30 min; 1.4% of 360,000 active;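 active means inhibition of 50% or more, scaled per plate between neutral and stimulator controls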
# Jurkat NFkB inh = lowers PMA/ionomycin-induced NF-kB signal in Jurkat cells | PMA/ionomycin-induced NF-kB luciferase reporter, luminescence | inhibition, % at 4 µM | 0.53% of 330,000 active; in the data active means inhibition above about 50%
# MPTP counter = Rhodamine 123 counter-screen of mitochondrial pore hits | shares compounds with MPTP inh | inhibition, % at 10 µM | isolated mitochondria, membrane potential, Rhodamine 123 fluorescence | 78% of 5,000 active; in the data active means inhibition above about 22%
# MPTP swell DR = dose response confirmation of mitochondrial permeability transition pore inhibitors; AID 651561; 58% of 780 active; IC50, µM; isolated mitochondria swelling, absorbance; shares compounds with MPTP inh; in the data active means IC50 below about 20 µM
# MPTP counter DR = counter-screen for mitochondrial permeability transition pore inhibitors, dose response. shares compounds with MPTP inh. isolated mitochondria counterscreen, fluorescence read-out. IC50, µM. 49% of 780 active. AID 651564; in the data active means IC50 below about 80 µM
# Hits are given with their value; 0 = inactive; - = not tested or not shown. Compounds with a hit are over-represented: about 2.4% of the library has one in this group of screens.
SMILES,697 NFkB inh,NR2E3 ag-1,aDG glyco up,NR2E3 ag-2,MPTP inh,Jurkat NFkB inh,MPTP counter,others
CC(C)(C)OC(=O)N1CCC(CC2CC(c3ccccc3)=NO2)(C(=O)NCc2ccccc2)CC1 (stereo unspecified),0,0,0,0,0,0,-,
CN(Cc1ccccc1)C(=O)C1CCCN1S(=O)(=O)c1ccc2c(c1)n(C)c(=O)c(=O)n2C (stereo unspecified),0,0,0,0,0,0,-,
CC(C)Nc1ncnc2ccc(Br)cc12,0,0,0,0,58.8,0,38.2,
Cc1cc(C)c2sc(N(CCCN(C)C)C(=O)c3ccc(S(=O)(=O)N(C)Cc4ccccc4)cc3)nc2c1,0,0,0,0,82,0,0,MPTP swell DR=8.8;MPTP counter DR=45
O=c1[nH]c2ccc(NC(=S)Nc3ccc(Cl)cc3)cc2[nH]1,0,0,0,0,56,0,103,
O=C(/C(=C\c1ccccc1)c1nc2ccccc2[nH]1)c1ccc(Cl)cc1,0,0,0,0,74.6,0,75.0,
O=C(Nc1cccc(Cl)c1)Nc1ccc2c(c1)OCO2,0,0,0,0,99.5,0,84.6,
O=C(NCCCN1CCOCC1)c1ccc(S(=O)(=O)Nc2ccccc2)cc1,0,0,0,0,0,0,-,
Oc1c(C=NCc2ccc(F)cc2)[nH]c2ccc(Br)c(Cl)c12,0,0,-,-,-,0,-,
O=C(N/N=C/c1cccc(Oc2ccccc2)c1)c1cccc(Br)c1,0,0,0,0,67,0,75,
[O-][n+]1ccc(CC(O)(C(F)(F)F)C(F)(F)F)cc1,-,-,0,0,0,-,-,
COc1ccc(CCN(C)C(=O)COc2ccc(C(=O)c3ccccc3)cc2)cc1OC,0,0,0,0,0,0,-,
Nc1ccc2nc(SCC(=O)Nc3ccc(N4CCOCC4)c(Cl)c3)sc2c1,0,0,0,0,58.2,0,0,MPTP swell DR=18;MPTP counter DR=27.6
Cc1occc(=O)c1OC(=O)Nc1ccc(Cl)c(Cl)c1,-,0,0,0,99.0,-,78.2,
Cc1nn(-c2ccccc2)c(C)c1C(=O)OCc1ccc(C#N)cc1,0,0,0,0,0,0,-,
Cc1nnsc1-c1onc(C)c1C(=O)Nc1cc(Cl)cc(Cl)c1,0,0,0,0,84.4,0,79.2,
O=C(COc1ccccc1)NC(=S)Nc1cccc2c(O)cccc12,-,-,0,0,0,-,-,
Cc1nc2ccc(S(=O)(=O)Nc3cc(-c4nc5cccnc5s4)ccc3C)cc2s1,0,0,0,0,0,0,-,
COC(=O)c1c(C)[nH]c(C(=O)N2CCN(c3ccc(OC)cc3)CC2)c1C,-,0,-,-,-,-,-,
NCCc1c(-c2ccccc2)n(-c2ccccc2)c2ccccc12,0,-,0,0,78.8,0,0,
NC1=NC[C@H](Cc2ccc(O)cc2)N1CCC12CC3CC(CC(C3)C1)C2,0,0,0,0,50,0,0,
O=C(CCN1C(=O)/C(=C/c2ccccc2)SC1=S)NNC(=O)c1ccncc1,0,0,0,0,0,0,-,
COc1ccc(S(=O)(=O)N2CCN(c3c(C)cccc3C)CC2)cc1OC,0,0,0,0,0,0,-,
Cc1n[nH]c(C)c1CCOc1ccc(C(C)C)cc1,0,0,0,0,0,0,-,
N=c1n(CCN2CCCCC2)c2ccccc2n1CC(O)COc1ccccc1 (stereo unspecified),0,0,0,0,98,0,0,MPTP swell DR=18;MPTP counter DR=68
SMILES,697 NFkB inh,NR2E3 ag-1,aDG glyco up,NR2E3 ag-2,MPTP inh,Jurkat NFkB inh,MPTP counter,others
Cc1cccc(C(=O)N2CCc3cc(-c4csc(NC(=O)CN5CCCC5)n4)ccc32)c1,0,0,0,0,86,0,0,MPTP swell DR=0;MPTP counter DR=37
COc1ccc(C(=O)Nc2ccc(-c3cn4ccsc4n3)cc2)cc1S(=O)(=O)N1CCOCC1,0,0,0,0,58.1,0,0,MPTP swell DR=0;MPTP counter DR=0
CC(CNC(=S)Nc1cc(F)cc(F)c1)CSc1ccc(Cl)cc1 (stereo unspecified),0,0,0,0,97,0,89,
CC(Oc1ccccc1)C(=O)NNC(=O)c1ccccn1 (stereo unspecified),0,0,0,0,0,0,-,
O=C(Nc1cccc(Br)c1)c1ccc(Cl)c(S(=O)(=O)N2CCOCC2)c1,0,0,0,0,54,0,75,
O=C(C1=C(O)C(=O)N(c2ncccn2)C1c1ccc(F)cc1)c1ccco1 (stereo unspecified),0,0,0,0,0,0,-,
COc1ccc(NC(=S)Nc2ccc3nc(C)c(C)nc3c2)cc1,0,0,0,0,0,0,-,
Fc1cccc(NC(=S)NC2CCCCCCC2)c1,0,-,0,0,74.6,0,97.8,
CCc1cccc(NC(=O)CN(c2ccc(C)cc2)S(=O)(=O)c2c(C)noc2C)c1,0,0,0,0,0,0,-,
NCCOc1ccccc1Cc1ccccc1,0,0,0,0,69,0,0,MPTP swell DR=6.7;MPTP counter DR=0
Cc1ccc(NC(=O)N2CCc3ccccc32)cc1,0,0,0,0,0,0,-,
Cc1ccc(Nc2nc(NCC3CC3)nc3ccsc23)c(C)c1,-,-,0,0,0,-,-,
Cc1ccc(-c2noc(C3CCCN(S(=O)(=O)c4ccc5ccccc5c4)C3)n2)o1 (stereo unspecified),0,0,0,0,0,0,-,
CC(Oc1ccccc1)C(=O)N=C1SC2CS(=O)(=O)CC2N1c1ccc(F)cc1 (stereo unspecified),0,0,0,0,0,0,-,
COc1ccc([C@H]2CC(=O)C=C(c3ccc(CNC(=O)OC(C)(C)C)cc3)C2)cc1,0,0,0,0,70.9,0,80.4,
COc1ccc(CNS(=O)(=O)c2ccc(F)c(C(=O)Nc3ccc(OC)cc3)c2)cc1,0,0,0,0,0,0,-,
CCCCNC(=S)Nc1ccc(C(F)(F)F)cc1,0,0,0,0,102,0,82,
O=C(NN1C(=O)c2cc(Br)ccc2NC1c1cc(Br)cc(Br)c1O)c1ccncc1 (stereo unspecified),0,0,0,0,88,0,52,
CN1C(=O)CSc2ccc(NC(=O)N3CCN(c4ccccn4)CC3)cc21,0,0,0,0,0,0,-,
CN(C)CC1CCCCC1C1(O)c2ccccc2CSc2sccc21 (stereo unspecified),0,0,0,0,57,0,0,MPTP swell DR=18;MPTP counter DR=0
CC(C)(C)NC(=O)CSc1nc2ccc(NC(=O)CSc3nnc(N)s3)cc2s1,0,0,0,0,66.9,0,25.0,
O=C1NC[C@@H](CCCCN2C[C@H](Cc3ccccc3)N(Cc3ccccc3)C(=O)C2=O)N(CCc2ccccc2)C1=O,-,-,0,0,0,-,-,
O=C(NCCNC(=O)c1cc(OCC(F)(F)F)ccc1OCC(F)(F)F)Nc1ccc(OC(F)(F)F)cc1,0,0,0,0,80.1,0,83.9,
